Screening results: PubChem BioAssay, several laboratories
HSF1 inhib: HSF1 inhibition. activity change, negative = inhibition, % at 7.5 µM (by protocol). 0.77% of 300,000 active. AID 2098. NIH3T3-HGL HSE-luciferase, MG132-induced, luminescence 8 h; stronger effect = lower value;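 active = more than half of replicate wells show activity change below -50%, luminescence cut by over half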;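 also: luciferase reports HSF-1 transcriptional activity via heat shock element; 0% = median of DMSO wells and -100% = zero luminescence signal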
T cruzi repl: T. cruzi replication inhibition. T. cruzi beta-gal in NIH3T3, luminescence, 90 h. inhibition, % (no concentration beside the values). 1.4% of 300,000 active. AID 1885;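 active = mean inhibition across valid replicates above about 55%, limit read from the data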;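 also: signal also drops with host cell toxicity which is not excluded here; 0% = plate median of DMSO wells and 100% = zero luminescence signal; higher percent means less beta-gal luminescence so fewer parasites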
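System: Mouse NIH/3T3 fibroblasts infected with β-gal-expressing T. cruzi Tulahuen C4 | Quantity: NIH/3T3 cells, 5,000 per well | Reagent: 5000 reporter trypomastigotes per well | Dosing: Compound pinned at 50 nL/well, DMSO | Schedule: 3 h host attachment, then at least 90 h co-culture | Detection: GalScreen luminescence, 60 min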
GPR7 antag: human neuropeptides B/W receptor 1 antagonism; P48145; GPR7-expressing cells, fluorescence antagonist assay; inhibition, % at 4.4 µM; 1.1% of 290,000 active; AID 1861; in the data active = inhibition above about 16%, passing the limit was not always enough;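 also: cells stimulated with the agonist NPW; 0% = agonist with vehicle and 100% = vehicle without agonist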
Target sequence (P48145 whole entry, looked up): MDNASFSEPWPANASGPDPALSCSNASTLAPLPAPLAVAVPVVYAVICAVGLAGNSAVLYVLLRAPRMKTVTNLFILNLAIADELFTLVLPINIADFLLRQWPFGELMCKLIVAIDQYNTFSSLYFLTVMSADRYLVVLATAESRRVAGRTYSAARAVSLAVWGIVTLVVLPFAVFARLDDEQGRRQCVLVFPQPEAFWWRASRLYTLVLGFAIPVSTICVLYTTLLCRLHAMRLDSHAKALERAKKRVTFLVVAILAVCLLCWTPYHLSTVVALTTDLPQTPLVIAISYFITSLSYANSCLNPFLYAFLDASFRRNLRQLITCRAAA
HSF-1 act: increases HSF-1 driven luciferase reporter signal | NIH3T3-HGL HSF-1 luciferase reporter, MG132, 8 h; 100% = twice DMSO control signal | 1.7% of 300,000 active | AID 504408 | activation, % at 9 µM;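 active = mean replicate activation of at least 50% with a set share of replicates each reaching 50%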;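 also: 0% = median of the neutral control wells and 100% = twice that signal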
697 NFkB inh: lowers PMA/ionomycin-induced NF-kB signal in 697 B cells. 697 B-cell NF-kB luciferase reporter, 16 h. inhibition, % at 4 µM. 0.33% of 330,000 active; in the data active = inhibition above about 35%
Jurkat NFkB inh: inhibitors of the PMA/ionomycin-induced NF-kB reporter in Jurkat cells; PMA/ionomycin-induced NF-kB luciferase reporter, luminescence; inhibition, % at 4 µM; 0.53% of 330,000 active; AID 435003; in the data active = inhibition above about 50%
Starred values were filed as active, the others as inactive; ? = inconclusive; . = not tested or not shown. The list is not random: actives were taken first. Their share in the collection is about 4.8%.

SMILES	HSF1 inhib	T cruzi repl	GPR7 antag	HSF-1 act	697 NFkB inh	Jurkat NFkB inh
COc1ccc(S(=O)(=O)N2CCN(C)CC2c2ccccc2)cc1OC (stereo not given)	.	.	.	.	7	2
CCOC(=O)Cn1c(=O)oc2cc(S(=O)(=O)NCCC(C)C)ccc21	-70*	-1	8	-75	14	1
Cc1ccc(-c2cc(C(=O)N3N=C(C(F)F)CC3(O)C(F)F)c3ccccc3n2)cc1C (stereo not given)	35	64*	-14	?	-1	-22
COc1ccc(CCNC(=O)COc2ccc(S(=O)(=O)N3CCOCC3)cc2C)cc1	1	17	4	23	12	6
COC(=O)C1=NN(C(=O)c2ccccc2)C(O)(c2ccc([N+](=O)[O-])cc2)C1 (stereo not given)	191	-5	-5	273*	0	9
COc1cccc2sc(N(C)c3ccccc3)nc12	19	-5	2	64*	-200	-134
CCOC(=O)CNc1c(-c2ccc(O)cc2)nc2ccc(Cl)cn12	62	2	-1	72*	-29	-32
COc1cn(-c2ccccc2)nc1C(=O)NCc1ccccc1	3	7	-12	44	4	-7
CCCN(CCC)C(=O)c1ccc2c(c1)N(CC)C(=O)c1ccccc1S2(=O)=O	-5	-20	8	5	9	-7
O=C1CC(c2ccc(Cl)cc2)n2nc(NS(=O)(=O)c3ccc(F)cc3)nc2N1 (stereo not given)	15	-6	0	64*	9	8
Cc1cc(=O)[nH]c(/N=C(\N)Nc2ccc3c(c2)OCCO3)n1	4	-19	-7	1	19	-4
O=C(COc1ccccc1C(=O)NCc1ccncc1)Nc1ccc(Br)cc1	7	57*	0	1	-18	-14
CC(=O)Nc1cccc(NC(=O)CSc2ncc(C(=O)Nc3ccccc3)c(=O)n2C)c1	177	-17	.	206*	-8	13
Cc1cc(Br)ccc1OCCCCN1CCCCC1	0	64*	2	8	-6	-4
COc1cc(-c2noc(CCCC(=O)Nc3ccc(C(N)=O)cc3)n2)cc(OC)c1OC	-6	-7	-15	-3	22	2
Cc1ccc(C2=NN(C(=S)Nc3ccccc3)C(c3ccco3)C2)cc1 (stereo not given)	39	46	-8	61*	-35	-85
CCOc1cc(N(CC)CC)ccc1/C=C(/C#N)c1nc2ccccc2[nH]1	-7	?	0	-17	-76	-46
N#Cc1nc(-c2cccs2)oc1NCc1ccc(Cl)cc1	16	30	1	63*	-10	9
O=C(CSc1c2c(nc3cc(Cl)ccc13)CCCC2)NCCCN1CCOCC1	141	7	6	189*	-16	4
CCN(CC)CCn1c(=S)[nH]c2cc(C(=O)N3CC(C)CC(C)C3)ccc2c1=O (stereo not given)	4	12	-12	-2	-34	-9
CC(CNC(=O)CCn1ccc2cc(S(=O)(=O)N3CCCC3)ccc21)c1ccccc1 (stereo not given)	1	18	8	-5	11	-7
COc1ccccc1OCCOCCOc1ccc(C)cc1Br	3	11	-4	-4	0	-2
CC(=O)Nc1ccc(S(=O)(=O)N(C)CC(=O)OC2CCCCC2=O)cc1 (stereo not given)	.	.	.	.	18	5
C/C(=N\NS(=O)(=O)c1ccccc1)c1cc(Cl)cc(Cl)c1O	-4	-32	1	-8	-12	4
Cc1ccnc(NC(c2ccccn2)c2c(C)[nH]c3ccccc23)c1 (stereo not given)	12	-4	-9	13	10	-4
CCn1cc(/C=C/c2cc[n+](C)cc2)c2ccccc21	-8	55*	16	2	.	.
COc1cc(SC)ccc1C(=O)OC(C)C(=O)NC1CCCC1 (stereo not given)	.	.	-2	.	.	.
Cc1ccc(SCCNC(=S)Nc2ccc(C)cc2C)cc1	-2	58*	-13	2	-7	-20
O=C(/C=C/c1ccc(Br)cc1)NC(=O)c1ccccc1O	127	-88	-10	161*	-12	-29
C#CCn1c(=NC(=O)c2ccc(S(=O)(=O)N3CCCc4ccccc43)cc2)sc2cc(S(N)(=O)=O)ccc21	6	55*	-9	53*	-20	9
